Experimental data: paper PMC3063522 (Journal of agricultural and food chemistry, 2011)
In brackets after ≈: the same amount, converted by molar mass. Entries after “also recorded” stand apart in the source; their conditions may differ.

Legend:
[1] = Cytotoxicity; assay type: cell-based; conditions: human, SK-MEL malignant melanoma cells
Procedure, shortened: (§1)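 Anti-proliferative assay run alongside four human tumour lines (SK-MEL, KB, BT-549, SK-OV-3) and two noncancerous kidney lines (Vero, LLC-PK11). Doxorubicin served as the positive control.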

[2] = Cytotoxicity; assay type: cell-based; conditions: human, KB oral epidermal carcinoma cells
Procedure, shortened: as §1

[3] = Cytotoxicity; assay type: cell-based; conditions: human, BT-549 breast ductal carcinoma cells
Procedure, shortened: as §1

[4] = Cytotoxicity; assay type: cell-based; conditions: human, SK-OV-3 ovary carcinoma cells
Procedure, shortened: as §1

[5] = Cytotoxicity; assay type: cell-based; conditions: African green monkey, Vero kidney fibroblasts
Procedure, shortened: as §1

[6] = Cytotoxicity; assay type: cell-based; conditions: pig, LLC-PK11 kidney epithelial cells
Procedure, shortened: as §1

[7] = Cytotoxicity towards HL-60 cells in the antioxidant assay; assay type: cell-based; conditions: human, HL-60 promyelocytic leukemia cells
[8] = Cytotoxicity to RAW 264.7 cells in the iNOS assay; assay type: cell-based, mouse; conditions: mouse, RAW 264.7 macrophages
[9] = tested on: RAW 264.7 cells; assay: Cytotoxicity to RAW 264.7 cells in the iNOS assay; assay type: cell-based, mouse; conditions: RAW 264.7 cells, same assay
[10] = tested on: Phomopsis obscurans; assay: Antifungal broth dilution microbioassay, Phomopsis obscurans; assay type: cell-based; conditions: 120 and 144 h (from 120 to 144 h)
Procedure, shortened: (§2)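 Broth microdilution adapted from the NCCLS M27-A yeast method for conidia-forming filamentous plant-pathogenic fungi. The commercial fungicide captan served as the internal standard in every assay. Means were compared by SAS analysis of variance with Fisher's protected LSD. For P. viticola and P. obscurans, activity was read at 120 and 144 h of incubation.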

[11] = homologous standards for the HPLC regression; cited from earlier work
[12] = tested on: mosquito larvae; assay: Mosquito larvae toxicity bioassay; assay type: in vivo; conditions: Figure 4
Procedure, shortened: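 Larval toxicity bioassay, run in triplicate. Controls were untreated, DMSO-acetone carrier, and permethrin as the positive control.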

[13] = tested on: Phomopsis viticola; assay: Antifungal broth dilution microbioassay, Phomopsis viticola; assay type: cell-based; conditions: at the highest concentrations, Figure 2D
Procedure, shortened: as §2

[14] = tested on: Botrytis cinerea; assay: Antifungal broth dilution microbioassay, Botrytis cinerea; assay type: cell-based
Procedure, shortened: as §2

Row | SMILES | IC50 [1] | IC50 [2] | IC50 [3] | IC50 [4] | IC50 [5] | IC50 [6] | IC50 [7] | IC50 [8] | Inhibition of iNOS activity (NO production) in RAW 264.7 cells IC50 Cytotoxicity [9] | Antifungal activity against P. obscurans [10] | log P (known constants of standards) [11] | Toxicity to mosquito larvae [12] | Antifungal activity against P. viticola [13] | Growth inhibition of B. cinerea ([14]; 48 h) | Growth inhibition of B. cinerea ([14]; 72 h)
1 | CC(C)=CCc1c(O)cc(/C=C/c2ccc(O)cc2)cc1O [Compound 2, arachidin-2] | 20 µg/mL (≈ 67.5 µM) | 22.5 µg/mL (≈ 75.9 µM) | 7.5 µg/mL (≈ 25.3 µM) | > 25 µg/mL | 13.5 µg/mL (≈ 45.6 µM) | 13.5 µg/mL (≈ 45.6 µM) | 16 µg/mL (≈ 54 µM) | > 25 µg/mL | no cytotoxicity | did not exhibit any activity |  |  |  |  | 
2 | CCCc1ccccc1 [propylbenzene] |  |  |  |  |  |  |  |  |  |  | 3.69 |  |  |  | 
3 | COc1cc(/C=C/c2ccc(O)cc2)cc(OC)c1 [Compound 21, pterostilbene] | > 25 µg/mL | > 25 µg/mL | > 25 µg/mL | > 25 µg/mL | > 25 µg/mL | > 25 µg/mL | 21 µg/mL (≈ 81.9 µM) | > 25 µg/mL | no cytotoxicity |  |  | highest activity; also recorded: somewhat greater activity |  |  | 
4 | CC(C)/C=C/c1c(O)cc(/C=C/c2ccc(O)cc2)cc1O [Compound 3, arachidin-3] | > 25 µg/mL | > 25 µg/mL | > 25 µg/mL | > 25 µg/mL | > 25 µg/mL | > 25 µg/mL | > 25 µg/mL | > 25 µg/mL | no cytotoxicity | did not exhibit any activity |  |  |  |  | 
5 | Oc1ccc(/C=C/c2cc(O)cc(O)c2)cc1 [Compound 24, resveratrol, reference compound] | > 25 µg/mL | > 25 µg/mL | > 25 µg/mL | > 25 µg/mL | > 25 µg/mL | > 25 µg/mL | 8 µg/mL (≈ 35 µM) | > 25 µg/mL | no cytotoxicity |  |  | significantly lower toxicity | essentially inactive | minimal activity | no activity
